Measurements published in paper PMC7161550 (British Journal of Pharmacology, 2020).
Read-outs that look alike come from different tables or passages of the source. Blank lines part the entries; values can stand above or below the molecule they belong to.

Assays:
[1] = type: in vivo; conditions: rat, after BIA 10‐2474 10 mg·kg^−1 p.o.
[2] = biological target: T1, mouse brain fatty acid amide hydrolase (FAAH) (Mus musculus, UniProt O08914); assay: Ex vivo FAAH activity in mouse brain after oral administration; conditions: 0.1 mg·kg^−1 p.o., 1 hr after dosing
T1 sequence (O08914 1-579): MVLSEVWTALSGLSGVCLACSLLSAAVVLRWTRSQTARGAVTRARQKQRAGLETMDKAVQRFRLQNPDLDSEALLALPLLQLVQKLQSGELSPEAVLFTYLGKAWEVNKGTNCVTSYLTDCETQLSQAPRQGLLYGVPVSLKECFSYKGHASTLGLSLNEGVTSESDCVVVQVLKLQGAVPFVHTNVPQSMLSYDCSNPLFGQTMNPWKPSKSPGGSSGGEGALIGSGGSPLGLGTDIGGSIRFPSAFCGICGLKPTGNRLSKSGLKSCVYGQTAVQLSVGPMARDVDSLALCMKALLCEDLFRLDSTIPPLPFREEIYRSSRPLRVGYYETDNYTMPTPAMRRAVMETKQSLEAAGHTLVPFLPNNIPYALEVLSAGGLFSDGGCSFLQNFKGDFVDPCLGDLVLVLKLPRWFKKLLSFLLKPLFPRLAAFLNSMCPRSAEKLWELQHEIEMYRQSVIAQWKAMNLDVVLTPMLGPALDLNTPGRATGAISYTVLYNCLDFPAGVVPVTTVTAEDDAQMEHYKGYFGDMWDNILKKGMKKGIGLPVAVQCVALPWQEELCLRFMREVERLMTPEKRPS
Method in brief: (§1)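 Liver and half-brain were collected into FAAH membrane buffer (3 mM MgCl2, 1 mM EDTA, 50 mM Tris HCl, pH 7.4) and stored at −20°C. Homogenates (15 μg protein brain, 5 μg liver) were pre-incubated 15 min at 37°C. AEA + 3H‑AEA + BSA was added for 10 min (brain) or 7 min (liver), then charcoal. Scintillation counting gave % remaining activity versus controls after blank subtraction.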

COS‐hFAAH cells = assay: Quantification of compounds in COS‐hFAAH supernatant, cell lysates and medium; type: in vitro ADME; conditions: 1, 3 and 24 hr
[3] = biological target: T2, mouse liver fatty acid amide hydrolase (FAAH) (Mus musculus, UniProt O08914); assay: Ex vivo FAAH activity in mouse liver after oral administration; conditions: 0.1 mg·kg^−1 p.o., 1 hr after dosing
T2 sequence (O08914 1-579): T1 sequence (O08914 1-579)
Method in brief: as §1

[4] = system: brain fatty acid amides (AEA, PEA, OEA); assay: Fatty acid amides; type: in vivo; conditions: mouse brain, 8 hr
Method in brief: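 Frozen brains were thawed at 4°C and weighed. Each sample was extracted with chloroform:MeOH (2:1) plus 0.1 M phosphate buffer, pH 5.6. Deuterated internal standards were spiked in: AEA‑d8, PEA‑d4 and OEA‑d2 for the fatty acid amides, and 2‑AG‑d8 for 2‑AG.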

[5] = biological target: T3, rat brain fatty acid amide hydrolase (Rattus norvegicus, UniProt P97612); assay: FAAH progression curves, kinetic constants k obs and k inact/K I; type: biochemical; conditions: inhibition of rat brain FAAH, 37°C
T3 sequence (P97612 1-579): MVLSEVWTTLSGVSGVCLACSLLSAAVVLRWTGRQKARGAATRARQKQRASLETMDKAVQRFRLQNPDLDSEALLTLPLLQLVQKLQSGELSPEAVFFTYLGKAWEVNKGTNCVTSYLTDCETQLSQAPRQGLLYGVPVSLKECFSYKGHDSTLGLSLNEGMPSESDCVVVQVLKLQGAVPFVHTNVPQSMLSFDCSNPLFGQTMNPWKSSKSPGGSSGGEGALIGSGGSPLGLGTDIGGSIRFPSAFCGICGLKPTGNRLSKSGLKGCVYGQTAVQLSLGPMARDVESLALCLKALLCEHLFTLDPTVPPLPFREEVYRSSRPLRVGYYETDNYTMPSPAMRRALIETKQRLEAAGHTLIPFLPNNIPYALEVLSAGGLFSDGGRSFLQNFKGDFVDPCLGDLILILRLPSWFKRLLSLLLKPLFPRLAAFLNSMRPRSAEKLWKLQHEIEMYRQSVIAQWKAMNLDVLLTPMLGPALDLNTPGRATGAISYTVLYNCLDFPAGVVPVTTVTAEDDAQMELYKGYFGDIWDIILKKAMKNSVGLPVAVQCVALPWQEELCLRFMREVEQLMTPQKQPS

[6] = system: 229 assays for receptors, enzymes, transporters, ion channels, hormones, growth factors and inflammatory mediators; type: binding; conditions: 10 and 50 μM
[7] = Protein binding to cell homogenates; type: in vitro ADME; conditions: 500 μg·ml^−1 of protein
[8] = biological target: T4, rat brain fatty acid amide hydrolase (FAAH) (Rattus norvegicus, UniProt P97612); type: biochemical; conditions: read-out: IC50 [95% CI]
T4 sequence (P97612 1-579): T3 sequence (P97612 1-579)
Method in brief: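 Rat brain membranes from Wistar rats, 10 μg protein, in 1 mM EDTA, 10 mM Tris, pH 7.6. Test compound at 1 nM–10 μM, pre-incubated with enzyme 5–60 min, or reaction started with enzyme when not pre-incubated. Substrate 2 μM AEA + 5 nM 3H‑AEA + 0.1% fatty acid-free BSA, 30 min at room temperature with agitation. Charcoal stop; supernatant 3H‑ethanolamine counted. Blank and vehicle controls; IC50 from normalized variable-slope sigmoidal fit.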

[9] = biological target: T5, human recombinant fatty acid amide hydrolase (FAAH) (Homo sapiens, UniProt O00519); assay: FAAH activity in intact COS‐hFAAH cells; type: cell-based; conditions: for IC50: read-out: IC50 [95% CI]
T5 sequence (O00519 1-579): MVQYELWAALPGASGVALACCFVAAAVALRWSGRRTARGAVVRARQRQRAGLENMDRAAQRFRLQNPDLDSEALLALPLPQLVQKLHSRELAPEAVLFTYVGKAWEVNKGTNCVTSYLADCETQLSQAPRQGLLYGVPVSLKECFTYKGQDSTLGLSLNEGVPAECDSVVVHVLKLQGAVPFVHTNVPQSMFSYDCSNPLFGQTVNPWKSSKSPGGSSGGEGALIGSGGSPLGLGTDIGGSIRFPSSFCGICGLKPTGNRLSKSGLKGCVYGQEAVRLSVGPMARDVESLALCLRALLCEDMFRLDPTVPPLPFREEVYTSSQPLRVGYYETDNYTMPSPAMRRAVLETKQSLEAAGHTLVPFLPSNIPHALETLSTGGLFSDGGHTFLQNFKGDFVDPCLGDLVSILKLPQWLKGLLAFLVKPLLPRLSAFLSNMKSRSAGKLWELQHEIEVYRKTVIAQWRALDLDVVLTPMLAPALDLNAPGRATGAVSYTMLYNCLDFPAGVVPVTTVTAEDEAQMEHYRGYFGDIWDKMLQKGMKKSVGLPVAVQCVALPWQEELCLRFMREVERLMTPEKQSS

[10] = biological target: T6, fatty acid amide hydrolase (Rattus norvegicus, UniProt P97612); assay: Gel‐based competitive ABPP in vitro, TAMRA‐FP probe, rat brain fractions; type: biochemical; conditions: 1 hr
T6 sequence (P97612 1-579): T3 sequence (P97612 1-579)
Method in brief: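 Rat brain membrane and soluble protein extracts (200 μg) were incubated 1 hr at room temperature with test compound at 1 nM–100 μM, DMSO vehicle or PMSF 3 mM. Active serine hydrolases were then labelled with TAMRA‑FP probe (2 μM final) for 1 hr at room temperature. Bands were visualized by in-gel fluorescence.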

- brain levels at all time points measured [1]: below the limit of quantification
SMILES: CN(C(=O)n1cnc(-c2cccnc2)c1)[C@H]1CC[C@H](O)CC1 [BIA 10‐2631, N‐((1R,4R)‐4‐hydroxycyclohexyl)‐N‐methyl‐4‐(pyridin‐3‐yl)‐1H‐imidazole‐1‐carboxamide]

- brain levels at all time points measured [1]: below the limit of quantification
SMILES: CN(C(=O)n1cnc(-c2ccc[n+]([O-])c2)c1)[C@H]1CC[C@H](O)CC1 [BIA 10‐2639, 3‐(1‐(((1R,4R)‐4‐hydroxycyclohexyl)(methyl)carbamoyl)‐1H‐imidazol‐4‐yl)pyridine 1‐oxide]

SMILES: O=C(Nc1cnccc1Cl)N1CCN(Cc2ccc3c(c2)OC(F)(F)O3)CC1 [JNJ‐42165279]
- inhibition of brain FAAH [2]: 19.2%
- detection in cell lysates (COS‐hFAAH cells): undetectable
- stability in cellular media over time (COS‐hFAAH cells): stable
- inhibition of liver FAAH [3]: 25.5%
- AEA ([4]; 1 mg·kg^−1 p.o.): 89.0 ± 20.6 % of control
- OEA ([4]; 1 mg·kg^−1 p.o.): 114.9 ± 13.36 % of control
- PEA ([4]; 1 mg·kg^−1 p.o.): 123.4 ± 11.2 % of control
- AEA ([4]; 3 mg·kg^−1 p.o.): 83.6 ± 9.1 % of control
- OEA ([4]; 3 mg·kg^−1 p.o.): 121.7 ± 10.2 % of control
- PEA ([4]; 3 mg·kg^−1 p.o.): 138.3 ± 19.4 % of control
- AEA ([4]; 10 mg·kg^−1 p.o.): 86.5 ± 4.8 % of control
- OEA ([4]; 10 mg·kg^−1 p.o.): 147.3 ± 13.8 % of control
- PEA ([4]; 10 mg·kg^−1 p.o.): 205.6 ± 37.0 % of control
- AEA ([4]; 30 mg·kg^−1 p.o.): 95.5 ± 2.5 % of control
- OEA ([4]; 30 mg·kg^−1 p.o.): 234.9 ± 46.8 % of control
- PEA ([4]; 30 mg·kg^−1 p.o.): 382.2 ± 103.5 % of control
- k inact/K I [5]: 5,092 M·s^−1
- off‐target activity at the sites studied [6]: some weak activity at just seven sites
- mean % free fraction ± SD [7]: 64.3 ± 4.0%
- IC50 ([8]; pre‐incubation 0 min): 472 nM
- IC50 ([8]; pre‐incubation 5 min): 365 nM
- IC50 ([8]; pre‐incubation 15 min): 272 nM
- IC50 ([8]; pre‐incubation 30 min): 221 nM
- IC50 ([8]; pre‐incubation 45 min): 161 nM
- IC50 ([8]; pre‐incubation 60 min): 94.3 nM
- inhibition level above 30 nM ([9]; 1‐ and 3‐hr periods): around 50%
- IC50 ([9]; incubation 1 hr): 26.2 nM
- IC50 ([9]; incubation 3 hr): 25.1 nM
- IC50 ([9]; incubation 24 hr): 41.5 nM
- concentration that completely inhibited the band corresponding to the MW of FAAH [10]: 10 µM
